Test results published in article PMC4059259 (Journal of Medicinal Chemistry, 2014).
pIC50: −log10 of the molar value. Entries after “also recorded” stand apart in the source; their conditions may differ. Blank lines part the entries; values can stand above or below the compound they belong to.

How the values were obtained:
[1] = test system: early liver stage parasites; conditions: cited from earlier work
PfAtg8^CM = biological target: T1, PfAtg8^CM (Plasmodium falciparum, UniProt Q8IJK2, C119S/C122S/C32I); test: Direct binding of 1 to immobilized PfAtg8^CM by SPR; parameters: species or system P. falciparum
T1 sequence (Q8IJK2 1-124 C32I/C119S/C122S): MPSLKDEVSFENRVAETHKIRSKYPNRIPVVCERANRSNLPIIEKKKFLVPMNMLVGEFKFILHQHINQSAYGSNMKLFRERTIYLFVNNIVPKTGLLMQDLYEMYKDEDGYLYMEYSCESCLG
How it was run: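 SPR direct binding: His12-PfAtg8CM captured on a nickel-preconditioned NTA chip to 3000 RU. Two-fold dilution series of test compound (top 75 μM) injected at 40 μL/min in PBS pH 7.4 with 0.01% P20 and 3% DMSO. Double referencing with interspersed blanks; DMSO calibration curve; binding constants fitted.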

[2] = test system: P. falciparum blood stage; test: Parasite morphology in blood smears; format: cell-based; conditions: treatment concentration and duration used in the study (50 μM, 5 h)
How it was run: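 Asynchronous FCR3 blood-stage culture (25% parasitemia; 37 °C, 2% hematocrit, RPMI with 10% human serum, 3% CO2/5% O2) washed in serum-free starvation medium. Resuspended in complete medium with 50 μM test compound or DMSO, or in starvation medium with DMSO, for 5 h. Morphology viewed by light microscopy at 100× at harvest.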

human cell lines = conditions: ref PubChem AID: 660872, 685525, and 449705; cited from earlier work
HC-04 cells = test: Viability of HC-04 cells; format: cell-based, human; conditions: 30 μM
[3] = biological target: T2, PfAtg8-PfAtg3 interaction (Plasmodium falciparum, UniProt Q8IJK2, C119S/C122S/C32I); test: MMV SPR competition assay; format: binding, P. falciparum; conditions: read-out: inhibition of the PfAtg8-PfAtg3 interaction in primary SPR screen
T2 sequence (Q8IJK2 1-124 C32I/C119S/C122S): T1 sequence (Q8IJK2 1-124 C32I/C119S/C122S)
T2 sequence (C0H519 1-313 partner): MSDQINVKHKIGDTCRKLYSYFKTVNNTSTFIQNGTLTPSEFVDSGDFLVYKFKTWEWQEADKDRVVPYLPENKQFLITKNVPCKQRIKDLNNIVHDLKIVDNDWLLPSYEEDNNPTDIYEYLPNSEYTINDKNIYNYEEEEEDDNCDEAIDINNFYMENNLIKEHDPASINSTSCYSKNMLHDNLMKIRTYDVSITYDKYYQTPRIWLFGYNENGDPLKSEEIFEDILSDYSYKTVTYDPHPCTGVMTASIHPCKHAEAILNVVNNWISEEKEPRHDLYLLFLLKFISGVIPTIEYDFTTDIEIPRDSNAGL
How it was run: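 MBP-PfAtg3 immobilized on a CM5 chip, with MBP on the reference flowcell. Test compound (final 5 μM) or DMSO was mixed with 300 nM His6-PfAtg8CM in PBS pH 7.4 with 0.01% P20, final DMSO 3%, and injected. Binding read as SPR response versus DMSO control. Surface regenerated with 2 M MgCl2 between injections.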

[4] = test system: Plasmodium yoelii liver stage cultures; conditions: screening concentration 10 μM; ref PubChem AID: 602118 and 602156, 18, 19; cited from earlier work
PfAtg8 = test: Immunoblot analysis of PfAtg8 in P. falciparum blood stage; format: cell-based; conditions: for delipidation of PfAtg8 (immunoblot): 6 hours
P. falciparum 3D7 = test: SYBR green I growth inhibition assay, blood stage; format: cell-based; conditions: Plasmodium falciparum, 3D7, read-out: IC50 in a third experiment
[5] = test system: P. falciparum 3D7-GFP liver stage; test: In vitro infection of human hepatocytes; format: cell-based; conditions: for decrease in proportion of hepatocytes infected with P. falciparum 3D7-GFP (GFP+/PI−): 72 h post infection
PfAtg3 = biological target: T3, PfAtg3 (Plasmodium falciparum, UniProt C0H519); test: Direct binding of protein to immobilized 8 by SPR; parameters: species or system P. falciparum; conditions: data not shown
T3 sequence (C0H519 1-313): T2 sequence (C0H519 1-313 partner)
How it was run: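 Test compound captured on a neutravidin-coated SPR flowcell (130 RUs), with a control ligand on the reference flowcell (150 RUs). His6-PfAtg3 injected in duplicate in 10 mM HEPES pH 7.5, 150 mM NaCl, 0.05% P20. Regeneration after each cycle with 20 mM HEPES pH 7.4, 1% w/v SDS.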

SMILES: Cn1cnc(N)c2ncnc1-2 [3-methyladenine]
effect on conversion of parasite into trophozoite form [1]: delay conversion of the parasite into its trophozoite form

SMILES: Cc1ccc(Nc2nc(-c3ccccn3)cs2)cc1 [Compound 1, N-(4-methylphenyl)-4-pyridin-2-yl-1,3-thiazol-2-amine]
direct binding to PfAtg8^CM (SPR response) (PfAtg8^CM): dose-dependent increase in SPR response; also recorded: directly binds to PfAtg8
parasite morphology [2]: parasite morphology appeared normal
reported cytotoxicity in human cell lines (human cell lines): much lower than that of compounds 2 or 3
cell death in HC-04 cells (HC-04 cells): did not observe cell death
inhibition at 5 µM [3]: ≥ 25%
inhibition of P. yoelii liver stage [4]: ≤ 50%
delipidation of PfAtg8 (immunoblot) (PfAtg8; 12.5 μM): dose-dependent increase in delipidation of PfAtg8
delipidation of PfAtg8 (immunoblot) (PfAtg8; 25 μM): unlipidated PfAtg8 is the predominant species
PfAtg8 protein levels (immunoblot) (PfAtg8; 50 μM (cytocidal, high levels), 5 h, FCR3): drastic increase in PfAtg8 protein levels
pIC50 (P. falciparum 3D7): 5.48
intensity of GFP fluorescence in infected hepatocytes ([5]; 3 μM and 30 μM): dose-dependent reduction
decrease in proportion of hepatocytes infected with P. falciparum 3D7-GFP (GFP+/PI−) ([5]; 3 μM): but not with 3 μM
decrease in proportion of hepatocytes infected with P. falciparum 3D7-GFP (GFP+/PI−) ([5]; 30 μM): ~50%

SMILES: CSc1ccccc1C(=O)Nc1nc(-c2ccccn2)cs1 [Compound 2, 2-methylsulfanyl-N-(4-pyridin-2-yl-1,3-thiazol-2-yl)benzamide]
inhibition at 5 µM [3]: ≥ 25%

SMILES: O=C(Nc1nc(-c2ccccn2)cs1)c1ccccc1Br [Compound 3, 2-bromo-N-(4-pyridin-2-yl-1,3-thiazol-2-yl)benzamide]
inhibition at 5 µM [3]: ≥ 25%

SMILES: Cc1ccc(-c2cc3c(SCC(=O)Nc4cc(C(F)(F)F)ccc4Cl)nccn3n2)cc1 [Compound 4, N-[2-chloro-5-(trifluoromethyl)phenyl]-2-[2-(4-methylphenyl)pyrazolo[1,5-a]pyrazin-4-yl]sulfanylacetamide]
inhibition at 5 µM [3]: ≥ 25%

SMILES: CN(C)c1ccc(N2C(N)=NC(N)=NC2(C)C)cc1 [Compound 5, 1-[4-(dimethylamino)phenyl]-6,6-dimethyl-1,3,5-triazine-2,4-diamine]
inhibition at 5 µM [3]: ≥ 25%

SMILES: Brc1ccc(Nc2nc3ccccc3nc2Nc2ccc(Br)cc2)cc1 [Compound 6, 2-N,3-N-bis(4-bromophenyl)quinoxaline-2,3-diamine]
inhibition at 5 µM [3]: ≥ 25%

binding of recombinant PfAtg3 to immobilized 8 (PfAtg3): did not bind
SMILES: O=C(CCCC[C@H]1SC[C@H]2NC(=O)N[C@H]21)NCCCCCC(=O)NNCc1ccc(C(=O)Nc2nc(-c3ccccn3)cs2)cc1 [Compound 8, 4-[[2-[6-[5-[(3aR,4R,6aS)-2-Oxo-1,3,3a,4,6,6a-hexahydrothieno[3,4-d]imidazol-4-yl]pentanoylamino]hexanoyl]hydrazinyl]methyl]-N-(4-pyridin-2-yl-1,3-thiazol-2-yl)benzamide]
